# Test results reported in ChEMBL document CHEMBL4330057, “Second generation of diazachrysenes: Protection of Ebola virus infected mice and mechanism of action” (Eur J Med Chem, 2019).
# Experiments:
# [1] = Cytotoxicity against human HeLa cells after 2 hrs by high content imaging analysis; format: cell-based
# [2] = Selectivity index, ratio of CC50 for human HeLa cells to EC50 for Ebolavirus H. sapiens-wt/1995/Kikwit-9510621 infected in human HeLa cells; format: toxicity, cell-based; conditions: read-out: Ratio CC50/EC50
# [3] = tested on: Ebolavirus; assay: Antiviral activity against Ebolavirus H. sapiens-wt/1995/Kikwit-9510621 infected in human HeLa cells assessed as inhibition of viral infection pretreated for 2 hrs followed by viral infection and measured after 48 hrs by EboV GP immunostaining based high content imaging analysis; format: functional, organism-based
# [4] = tested on: Ebolavirus; assay: Antiviral activity against Ebolavirus infected in mouse assessed as protection against viral infection at 24 mg/kg/day relative to control; format: functional
# [5] = tested on: Ebolavirus; assay: Antiviral activity against Ebolavirus; format: functional, organism-based; conditions: Orthoebolavirus
# [6] = tested on: Ebolavirus; assay: Antiviral activity against Ebolavirus infected in mouse assessed as protection against viral infection at 60 mg/kg/day relative to control; format: functional
# [7] = Apparent permeability from apical to basolateral side in MDCK cells; format: ADME, cell-based, Canis lupus familiaris; conditions: dog
# Method in brief: (§1)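 Apparent permeability measured in MDCK cell monolayers, apical→basolateral and basolateral→apical directions, three biological replicates.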
# [8] = Apparent permeability from basolateral to apical side in MDCK cells; format: ADME, cell-based, Canis lupus familiaris; conditions: dog; method in brief: as §1
# [9] = tested on: Ebolavirus; assay: Antiviral activity against Ebolavirus infected in mouse assessed as protection against viral infection at 300 mg/kg/day relative to control; format: functional
# [10] = tested on: Ebolavirus; assay: Antiviral activity against Ebolavirus infected in mouse assessed as protection against viral infection at 30 mg/kg/day relative to control; format: functional
# [11] = tested on: Ebolavirus; assay: Antiviral activity against Ebolavirus infected in monkey assessed as protection against viral infection at 3.3 mg/kg/day relative to control; format: functional
# [12] = Orthoebolavirus, H. sapiens-wt/1995/Kikwit-9510621, HeLa
# [13] = Orthoebolavirus, H. sapiens-wt/1995/Kikwit-9510621, HeLa, read-out: EC50
smiles,measurement,setting,value
CCN(CC)CCCNc1ccnc2c1ccc1c2ccc2c(NCCN3CCOCC3)ccnc21,CC50 at 2 h,[1],> 10 µM
same,selectivity ratio,[2],> 12.6
same,EC90,[3]; [12],4.85 µM
same,EC50,[3]; [13],0.79 µM
OC(CNc1ccnc2cccnc12)CN1CCOCC1 (stereo unspecified),EC50,[3],Not Active
c1cc(NCCN2CCOCC2)c2nccc(NCCN3CCOCC3)c2n1,CC50 at 2 h,[1],> 25 µM
same,EC50,[3],Not Active
CCN(CC)CCNc1ccnc2c(NCCN(CC)CC)ccnc12,CC50 at 2 h,[1],> 25 µM
same,selectivity ratio,[2],> 1.8
same,EC90,[3]; [12],62.6 µM
same,EC50,[3]; [13],14.1 µM
CC(C)COCC(CN(Cc1ccccc1)c1ccccc1)N1CCCC1 (stereo unspecified) [BEPRIDIL],Activity,[4],100%
CN(C)CCOc1ccc(/C(=C(/CCCl)c2ccccc2)c2ccccc2)cc1 [TOREMIFENE],EC50,[5],0.97 to 1.73 µM
same,Activity,[6],50%
CCN(CC)CCCNc1ccnc2cccnc12,EC50,[3]; [13],10 µM
COc1cc2nc(N3CCN(C(=O)c4ccco4)CC3)nc(N)c2cc1OC [PRAZOSIN],Papp A→B,[7],27.6 to 30 ×10⁻⁶ cm/s
same,Papp B→A,[8],48.6 to 58.9 ×10⁻⁶ cm/s
Nc1ncnc2c(C[C@@H]3N[C@H](CO)[C@@H](O)[C@H]3O)c[nH]c12,EC50,[5],3.4 to 11.8 µM
same,Activity,[9],100%
NC(=O)c1nc(F)cnc1O,EC50,[5],67 µM
same,Activity,[10],100%
c1cc(NCCCCN2CCOCC2)c2nccc(NCCCCN3CCOCC3)c2n1,CC50 at 2 h,[1],> 25 µM
same,selectivity ratio,[2],> 11.2
same,EC90,[3]; [12],9.9 µM
same,EC50,[3]; [13],2.24 µM
NCCCCNc1ccnc2c1ccc1c2ccc2c(NCCCCN)ccnc21,CC50 at 2 h,[1],> 10 µM
same,selectivity ratio,[2],> 1
same,EC90,[3]; [12],23.5 µM
same,EC50,[3]; [13],10 µM
CCC(CC)COC(=O)[C@H](C)N[P@](=O)(OC[C@H]1O[C@@](C#N)(c2ccc3c(N)ncnn23)[C@H](O)[C@@H]1O)Oc1ccccc1,EC50,[5],0.06 to 0.14 µM
same,Activity,[11],100%
